From the M2OR odorant receptor database
Where a chain is given by its changes, count along the chain named.

Columns and labels:
Details in all cases: stereoisomer not certain
[1] = target: T1, OR1D5 (Homo sapiens) (UniProt P58170)
T1 sequence (whole entry): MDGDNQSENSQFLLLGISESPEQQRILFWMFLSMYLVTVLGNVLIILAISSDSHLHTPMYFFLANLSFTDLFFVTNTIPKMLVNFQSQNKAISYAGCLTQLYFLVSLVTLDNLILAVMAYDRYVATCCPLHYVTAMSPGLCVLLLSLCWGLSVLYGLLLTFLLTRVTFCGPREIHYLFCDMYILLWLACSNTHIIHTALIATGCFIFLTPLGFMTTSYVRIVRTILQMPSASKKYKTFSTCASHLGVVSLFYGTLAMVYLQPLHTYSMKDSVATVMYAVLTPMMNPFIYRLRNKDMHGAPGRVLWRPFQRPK
Outline: (§1)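 Each receptor–molecule pair is labelled responsive or non-responsive (inactive) according to whether the original authors judged the measured signal statistically different from baseline. The data were taken from the main text and supplementary material of published papers and checked for typos and inconsistencies. Assay methods differed by source, with transient luciferase assays in mammalian cell lines being common.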

[2] = target: T2, OR1E1 (Homo sapiens) (UniProt P30953)
T2 sequence (whole entry): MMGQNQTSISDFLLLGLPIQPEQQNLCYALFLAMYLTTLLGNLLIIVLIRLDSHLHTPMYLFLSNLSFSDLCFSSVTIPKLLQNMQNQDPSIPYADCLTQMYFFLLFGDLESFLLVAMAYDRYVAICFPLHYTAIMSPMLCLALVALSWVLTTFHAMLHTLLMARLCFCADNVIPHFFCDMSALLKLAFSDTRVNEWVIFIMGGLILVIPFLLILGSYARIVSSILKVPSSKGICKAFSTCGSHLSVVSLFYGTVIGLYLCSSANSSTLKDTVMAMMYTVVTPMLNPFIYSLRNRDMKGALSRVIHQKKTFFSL
Outline: as §1

[3] = target: T3, OR1E2 (Homo sapiens) (UniProt P47887)
T3 sequence (whole entry): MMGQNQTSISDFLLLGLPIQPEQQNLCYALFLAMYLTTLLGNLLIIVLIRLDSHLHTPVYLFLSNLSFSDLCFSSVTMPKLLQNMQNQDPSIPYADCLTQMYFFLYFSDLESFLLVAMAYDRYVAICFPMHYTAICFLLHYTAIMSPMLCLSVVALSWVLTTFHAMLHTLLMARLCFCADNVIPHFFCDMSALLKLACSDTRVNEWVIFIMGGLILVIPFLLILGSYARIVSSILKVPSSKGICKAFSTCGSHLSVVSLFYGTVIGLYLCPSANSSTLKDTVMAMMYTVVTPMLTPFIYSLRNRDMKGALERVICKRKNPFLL
Outline: as §1

[4] = tested on: T4, OR1E2
T4 sequence (whole entry): T3 sequence (whole entry) with C27R
Outline: as §1

[5] = target: T5, OR1F1 (Homo sapiens) (UniProt O43749)
T5 sequence (whole entry): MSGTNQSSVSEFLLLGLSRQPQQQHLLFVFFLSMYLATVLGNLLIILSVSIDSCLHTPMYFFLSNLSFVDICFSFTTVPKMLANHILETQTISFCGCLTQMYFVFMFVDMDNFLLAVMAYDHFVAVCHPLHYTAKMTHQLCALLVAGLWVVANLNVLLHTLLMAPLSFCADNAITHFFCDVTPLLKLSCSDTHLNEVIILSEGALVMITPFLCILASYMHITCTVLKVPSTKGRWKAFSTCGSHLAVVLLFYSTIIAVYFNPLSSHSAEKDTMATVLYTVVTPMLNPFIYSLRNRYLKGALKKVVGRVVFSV
Outline: as §1

[6] = target: T6, OR1F12P (Homo sapiens) (UniProt Q8NHA8)
T6 sequence (whole entry): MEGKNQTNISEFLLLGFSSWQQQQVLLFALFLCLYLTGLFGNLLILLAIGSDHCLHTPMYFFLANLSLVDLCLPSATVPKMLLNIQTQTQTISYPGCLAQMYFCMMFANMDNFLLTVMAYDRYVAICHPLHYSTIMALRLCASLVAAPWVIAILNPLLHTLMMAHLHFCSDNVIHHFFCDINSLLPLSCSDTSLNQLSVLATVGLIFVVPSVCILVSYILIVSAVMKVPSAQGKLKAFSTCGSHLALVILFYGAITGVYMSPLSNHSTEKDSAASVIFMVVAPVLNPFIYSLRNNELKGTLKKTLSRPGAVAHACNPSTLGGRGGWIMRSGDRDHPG
Outline: as §1

[7] = tested on: T7, OR1F1
T7 sequence (whole entry): T5 sequence (whole entry) with F75S
Outline: as §1

[8] = target: T8, OR1G1 (Homo sapiens) (UniProt P47890)
T8 sequence (whole entry): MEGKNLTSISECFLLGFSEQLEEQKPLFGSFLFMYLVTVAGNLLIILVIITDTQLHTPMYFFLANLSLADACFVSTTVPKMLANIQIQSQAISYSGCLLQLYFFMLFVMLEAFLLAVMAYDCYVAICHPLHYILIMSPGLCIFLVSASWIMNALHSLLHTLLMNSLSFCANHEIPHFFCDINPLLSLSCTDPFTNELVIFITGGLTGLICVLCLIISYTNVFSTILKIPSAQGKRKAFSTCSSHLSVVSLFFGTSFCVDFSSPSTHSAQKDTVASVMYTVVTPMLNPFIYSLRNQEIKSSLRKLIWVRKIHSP
Outline: as §1

[9] = target: T9, OR1I1 (Homo sapiens) (UniProt O60431)
T9 sequence (whole entry): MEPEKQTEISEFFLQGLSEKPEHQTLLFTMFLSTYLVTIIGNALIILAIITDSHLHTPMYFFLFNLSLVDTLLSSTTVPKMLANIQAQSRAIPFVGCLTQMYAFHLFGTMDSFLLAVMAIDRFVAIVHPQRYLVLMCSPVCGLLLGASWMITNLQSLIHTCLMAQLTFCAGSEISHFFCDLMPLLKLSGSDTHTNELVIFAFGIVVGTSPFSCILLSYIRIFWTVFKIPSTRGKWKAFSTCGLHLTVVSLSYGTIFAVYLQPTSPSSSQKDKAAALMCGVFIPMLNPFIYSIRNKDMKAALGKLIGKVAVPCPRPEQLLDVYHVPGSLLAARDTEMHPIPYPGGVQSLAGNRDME
Outline: as §1

[10] = target: T10, OR1J1 (Homo sapiens) (UniProt Q8NGS3)
T10 sequence (whole entry): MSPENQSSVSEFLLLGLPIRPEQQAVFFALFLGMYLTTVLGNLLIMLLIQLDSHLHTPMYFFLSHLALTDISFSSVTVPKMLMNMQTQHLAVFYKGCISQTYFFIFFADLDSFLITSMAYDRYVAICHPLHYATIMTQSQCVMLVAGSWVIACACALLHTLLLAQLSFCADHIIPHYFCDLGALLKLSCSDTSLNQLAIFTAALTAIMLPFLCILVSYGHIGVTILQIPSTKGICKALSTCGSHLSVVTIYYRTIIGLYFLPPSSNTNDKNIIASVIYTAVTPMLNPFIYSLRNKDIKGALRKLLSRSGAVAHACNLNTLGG
Outline: as §1

[11] = target: T11, OR1J2 (Homo sapiens) (UniProt Q8NGS2)
T11 sequence (whole entry): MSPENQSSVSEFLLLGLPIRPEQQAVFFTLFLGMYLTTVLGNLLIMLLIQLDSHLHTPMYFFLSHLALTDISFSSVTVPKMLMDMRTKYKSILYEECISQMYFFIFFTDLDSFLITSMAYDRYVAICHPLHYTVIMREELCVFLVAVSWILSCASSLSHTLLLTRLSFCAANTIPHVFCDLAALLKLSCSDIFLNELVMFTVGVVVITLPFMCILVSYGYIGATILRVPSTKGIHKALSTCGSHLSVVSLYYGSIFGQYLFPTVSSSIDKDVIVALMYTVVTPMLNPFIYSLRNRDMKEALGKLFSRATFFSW
Outline: as §1

[12] = target: T12, OR1J4 (Homo sapiens) (UniProt Q8NGS1)
T12 sequence (whole entry): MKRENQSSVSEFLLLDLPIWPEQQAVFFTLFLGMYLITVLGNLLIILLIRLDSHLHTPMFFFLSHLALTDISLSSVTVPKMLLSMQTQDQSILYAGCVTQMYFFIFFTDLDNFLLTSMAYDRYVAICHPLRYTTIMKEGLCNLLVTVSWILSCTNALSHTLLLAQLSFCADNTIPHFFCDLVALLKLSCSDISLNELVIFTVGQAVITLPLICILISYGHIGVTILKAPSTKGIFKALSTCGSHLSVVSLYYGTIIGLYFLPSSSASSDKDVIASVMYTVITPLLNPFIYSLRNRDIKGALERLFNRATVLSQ
Outline: as §1

[13] = target: T13, OR1K1 (Homo sapiens) (UniProt Q8NGR3)
T13 sequence (whole entry): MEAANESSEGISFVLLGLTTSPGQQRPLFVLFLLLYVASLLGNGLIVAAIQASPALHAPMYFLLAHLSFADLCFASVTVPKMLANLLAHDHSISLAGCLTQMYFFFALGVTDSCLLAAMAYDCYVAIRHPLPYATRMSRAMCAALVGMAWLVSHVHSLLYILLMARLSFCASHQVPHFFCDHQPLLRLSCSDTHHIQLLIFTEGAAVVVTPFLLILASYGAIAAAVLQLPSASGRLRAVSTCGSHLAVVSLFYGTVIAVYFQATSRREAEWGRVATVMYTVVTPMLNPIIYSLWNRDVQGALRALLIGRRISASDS
Outline: as §1

[14] = tested on: T14, OR1L1
T14 sequence (whole entry): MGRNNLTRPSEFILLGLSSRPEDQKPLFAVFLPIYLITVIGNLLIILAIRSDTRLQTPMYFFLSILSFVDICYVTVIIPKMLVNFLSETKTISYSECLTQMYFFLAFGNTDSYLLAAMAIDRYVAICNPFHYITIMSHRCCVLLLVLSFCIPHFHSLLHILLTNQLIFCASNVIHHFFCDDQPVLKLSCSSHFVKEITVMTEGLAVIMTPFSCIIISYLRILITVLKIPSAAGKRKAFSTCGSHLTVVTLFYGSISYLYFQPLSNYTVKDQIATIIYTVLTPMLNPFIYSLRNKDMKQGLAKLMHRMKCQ
Outline: as §1

[15] = target: T15, OR1D4 (Homo sapiens) (UniProt P47884)
T15 sequence (whole entry): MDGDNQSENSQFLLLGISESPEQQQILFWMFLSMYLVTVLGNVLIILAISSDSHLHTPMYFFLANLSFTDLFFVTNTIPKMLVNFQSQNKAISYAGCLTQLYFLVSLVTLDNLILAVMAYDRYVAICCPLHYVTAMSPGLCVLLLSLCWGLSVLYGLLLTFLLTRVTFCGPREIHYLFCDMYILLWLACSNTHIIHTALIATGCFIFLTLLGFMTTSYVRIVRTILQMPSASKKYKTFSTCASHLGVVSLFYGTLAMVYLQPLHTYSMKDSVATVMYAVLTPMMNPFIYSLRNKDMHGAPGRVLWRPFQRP
Outline: as §1

[16] = target: T16, OR1L1 (Homo sapiens) (UniProt Q8NH94)
T16 sequence (whole entry): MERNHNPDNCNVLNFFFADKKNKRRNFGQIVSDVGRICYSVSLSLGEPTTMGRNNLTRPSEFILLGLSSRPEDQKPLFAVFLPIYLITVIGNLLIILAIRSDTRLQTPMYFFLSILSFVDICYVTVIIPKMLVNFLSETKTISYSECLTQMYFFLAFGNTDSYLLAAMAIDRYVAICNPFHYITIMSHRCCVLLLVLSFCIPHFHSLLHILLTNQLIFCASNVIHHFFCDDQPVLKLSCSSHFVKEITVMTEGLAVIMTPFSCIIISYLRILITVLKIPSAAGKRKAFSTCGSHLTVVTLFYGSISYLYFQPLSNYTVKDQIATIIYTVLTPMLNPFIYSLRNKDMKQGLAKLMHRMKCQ
Outline: as §1

[17] = tested on: OR1D2
Outline: as §1
Target sequence in this assay (as listed by the source): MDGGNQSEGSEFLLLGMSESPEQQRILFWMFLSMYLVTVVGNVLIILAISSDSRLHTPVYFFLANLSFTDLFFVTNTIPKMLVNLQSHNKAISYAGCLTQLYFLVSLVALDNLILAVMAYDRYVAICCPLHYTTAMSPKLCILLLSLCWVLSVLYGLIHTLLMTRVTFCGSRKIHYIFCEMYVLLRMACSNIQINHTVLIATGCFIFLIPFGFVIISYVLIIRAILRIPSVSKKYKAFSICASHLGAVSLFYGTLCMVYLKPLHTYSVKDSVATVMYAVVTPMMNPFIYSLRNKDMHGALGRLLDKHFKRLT

[18] = tested on: OR1D2; remark: listed apart in the source
Outline: as §1
Target sequence in this assay (as listed by the source): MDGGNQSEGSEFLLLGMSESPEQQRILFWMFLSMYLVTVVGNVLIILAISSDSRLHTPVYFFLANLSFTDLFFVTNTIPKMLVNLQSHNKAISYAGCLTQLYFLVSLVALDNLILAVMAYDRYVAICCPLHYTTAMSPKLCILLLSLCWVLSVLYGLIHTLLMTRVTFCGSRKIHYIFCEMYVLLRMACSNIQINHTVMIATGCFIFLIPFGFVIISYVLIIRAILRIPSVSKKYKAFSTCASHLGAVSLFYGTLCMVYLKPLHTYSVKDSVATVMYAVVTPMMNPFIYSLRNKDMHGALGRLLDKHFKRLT

[19] = tested on: OR1D2; remark: listed apart in the source
Outline: as §1
Target sequence in this assay (as listed by the source): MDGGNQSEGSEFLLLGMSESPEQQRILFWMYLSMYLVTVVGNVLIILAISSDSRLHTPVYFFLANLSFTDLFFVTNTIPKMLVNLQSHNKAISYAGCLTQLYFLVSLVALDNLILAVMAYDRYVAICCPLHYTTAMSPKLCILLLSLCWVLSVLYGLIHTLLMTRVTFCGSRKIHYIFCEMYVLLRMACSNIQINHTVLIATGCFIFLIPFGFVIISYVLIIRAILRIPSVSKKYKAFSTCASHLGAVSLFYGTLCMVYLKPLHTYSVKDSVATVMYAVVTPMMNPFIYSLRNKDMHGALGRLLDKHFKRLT

Measured: odorant receptor agonist call

CCC1OC(=O)C(O)=C1C (stereo unspecified)
not listed: [15] | [16] | [17] | [18] | [19]
inactive: all other assays above

CCCCCC(O)CC (stereo unspecified)
active: [8]

c1ccc2ncccc2c1
active: [8]

CCC(S)C(C)CO (stereo unspecified)
not listed: [4] | [7] | [14] | [17] | [18] | [19]
inactive: all other assays above

CC(C=O)Cc1ccc(C(C)(C)C)cc1 (stereo unspecified)
inactive: [17] | [18] | [19]

C=CC(C)(CCC=C(C)C)OC(C)=O (stereo unspecified)
inactive: [8]

Cc1cnc(C)c(C)n1
not listed: [15] | [16] | [17] | [18] | [19]
inactive: all other assays above

CC(=O)OCCC(C)C
active: [8]

O=CN1CCCCC1
inactive: [7]

COc1nccnc1CC(C)C
inactive: [8]

CCCCCC=O
active: [8]
